The values below come from PubChem BioAssay AID2237 (Johns Hopkins Ion Channel Center, 2010).

About 1,500 (0.48%) of roughly 310,000 compounds were called active.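 Rule for the calls: active = B-score above 5 SD of library B-scores, and initial fluorescence ratio not above library mean plus 5 SD; inactive = the rest.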 The entries come from a sample that favours actives as a whole.

Short transient receptor potential channel 4 (Mus musculus), sequence (Q9QUQ5 whole entry, looked up): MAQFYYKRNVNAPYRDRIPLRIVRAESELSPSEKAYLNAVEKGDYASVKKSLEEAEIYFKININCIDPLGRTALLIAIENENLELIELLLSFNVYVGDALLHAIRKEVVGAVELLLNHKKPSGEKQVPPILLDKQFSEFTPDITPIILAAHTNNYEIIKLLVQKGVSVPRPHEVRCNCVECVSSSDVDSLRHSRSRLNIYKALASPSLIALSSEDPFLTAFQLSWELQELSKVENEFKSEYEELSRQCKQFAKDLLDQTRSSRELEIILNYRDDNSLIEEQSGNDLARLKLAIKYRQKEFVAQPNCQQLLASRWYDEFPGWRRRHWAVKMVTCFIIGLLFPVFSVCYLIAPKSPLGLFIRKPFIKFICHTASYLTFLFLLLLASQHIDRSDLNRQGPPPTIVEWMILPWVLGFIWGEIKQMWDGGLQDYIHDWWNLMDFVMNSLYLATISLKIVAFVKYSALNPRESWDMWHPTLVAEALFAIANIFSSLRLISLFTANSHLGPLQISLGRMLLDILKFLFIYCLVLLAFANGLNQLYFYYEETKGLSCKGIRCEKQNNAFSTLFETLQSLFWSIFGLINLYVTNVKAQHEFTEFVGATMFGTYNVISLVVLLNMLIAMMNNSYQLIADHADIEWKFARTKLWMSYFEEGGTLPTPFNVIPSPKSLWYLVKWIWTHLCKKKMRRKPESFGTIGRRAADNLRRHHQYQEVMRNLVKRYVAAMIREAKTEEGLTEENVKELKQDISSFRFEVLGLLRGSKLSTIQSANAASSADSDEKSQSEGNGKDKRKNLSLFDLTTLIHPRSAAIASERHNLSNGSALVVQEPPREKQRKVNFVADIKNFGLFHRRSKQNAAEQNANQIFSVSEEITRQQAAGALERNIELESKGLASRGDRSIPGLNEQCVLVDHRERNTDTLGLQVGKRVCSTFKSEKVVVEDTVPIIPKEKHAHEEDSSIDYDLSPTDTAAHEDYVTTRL

The assay has as its target Short transient receptor potential channel 4 (Mus musculus) (UniProt Q9QUQ5). As to the kind of experiment: activators of mouse TRPC4 channel, primary screen, Fluo4 calcium, HEK293 TRPC4beta/mu-opioid cells (AID 2237).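 For B-score: positive B-score marks a calcium rise read as TRPC4 activation.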 To be noted: Fluo4 calcium fluorescence, at 10 µM; active compounds read high. An outline of the steps: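 Assay system: HEK293 cells stably co-expressing mouse TRPC4beta and mu-opioid receptor / Timing: Fluo4 dye loading 45 min at room temperature, 110 s recording / Signal: Fluo4 calcium-sensitive dye fluorescence, kinetic, 1 Hz baseline / Read-out: integrated baseline-normalised fluorescence ratio, converted to per-well B score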
`CC(Oc1ccc2ccccc2c1)C(=O)NNC(=S)NC(=O)c1ccco1` (stereo unspecified): the B-score is 65 (active).
`Clc1ccc(COn2c(-c3ccc(Cl)cc3Cl)nc3ncccc32)cc1`: the B-score was 80 (active).
The same measure for `CCn1cc(-c2cc(C(=O)O)on2)c(C)n1`: “inactive”; for `OCCC#Cc1ccc(CN2CCN(Cc3ccsc3)C(CCO)C2)cc1` (stereo unspecified): “inactive”.
In the case of `CCc1noc(C)c1C(=O)NNC(=O)c1ccc(F)cc1` it was “inactive”; in that of `NC(=O)CSc1nnc(NC(=O)c2ccc3ccccc3c2)s1`, “inactive”.
Regarding `COc1cccc(CN2CCNC(=O)C2CC(=O)N(C)CCc2ccccn2)c1` (stereo unspecified), the B-score was 132 (active).
On to `Cc1ccc(CN2CCN(Cc3ccccc3-c3ccco3)CC2CCO)o1` (stereo unspecified), for which the B-score entry is “inactive”.
The same measure for `O=C(CNC(=O)COc1ccccc1)NCCc1ccccn1`: “inactive”; for `COc1ccc(CN2CCCC(C(=O)c3ccc(Cl)cc3)C2)cc1Cn1cncn1` (stereo unspecified): 48 (active); for `COc1ccc(C(=O)C2CCCN(Cc3cccn3-c3ccccn3)C2)c(C)c1` (stereo unspecified): “inactive”.
For `CC(=O)NC1(c2ccc(F)cc2)CCN(C(=O)c2c(F)cccc2F)CC1`, the B-score result is “inactive”.
The same measure for `Cc1[nH]c2ccccc2c1-c1ccc(Cl)nn1`: “inactive”.
In the case of `Cc1ccc(S(=O)(=O)NCC(=O)N(CC(=O)NCC2CCCO2)c2cccc(F)c2)cc1` (stereo unspecified) it was “inactive”; in that of `CSCc1nnc(NC(=O)c2ccc(S(=O)(=O)N3CCCCC3C)cc2)o1` (stereo unspecified), “inactive”; in that of `COc1ccc(C(=O)NC(=S)NC2CCCCC2)cc1`, “inactive”.
As for `COc1ccc(CN2CCNC(=O)C2CC(=O)N(C)Cc2ccccn2)cc1OC` (stereo unspecified), the B-score result is “inactive”.
The same measure for `Oc1c(Cl)cc(Cl)c(Cl)c1Cc1c(O)c(Cl)cc(Cl)c1Cl`: 53 (active); for `COc1cc(CO)ccc1OCC(=O)Nc1cccc2ccccc12`: “inactive”; for `Cc1ccc(-c2nn(-c3ccccc3)cc2CN(Cc2ccccc2)C(=O)CCC(=O)O)o1`: “inactive”.
The same measure for `CC(=O)c1ccc(N2CCN(C(=O)CCc3ccccc3)CC2)cc1`: “inactive”; for `CCOc1ccc(N(CC(=O)NCCOc2ccccc2OC)S(=O)(=O)c2ccccc2)cc1`: “inactive”.
In the case of `Cc1ccc(C(=O)NNC(=O)C(C)Oc2ccc3ccccc3c2)o1` (stereo unspecified) it was “inactive”.
Regarding `CN(Cc1ccco1)S(=O)(=O)c1nnc(NC(=O)c2ccccc2)s1`, the B-score entry was “inactive”.
`O=c1[nH]c(CN2CCN(S(=O)(=O)c3ccc4c(c3)OCCO4)CC2)nc2sc3c(c12)CCCC3`: the B-score entry was “inactive”.
The same measure for `Cc1onc(-c2ccccc2)c1C(=O)Nc1ccccc1C#N`: “inactive”; for `COc1ccc(-n2nc(C(=O)NCC(=O)Nc3cccc(C)n3)c3ccccc3c2=O)cc1`: “inactive”; for `COc1ccc(-c2nn(-c3ccccc3)cc2C(=O)Nc2nc(CC(C)=O)ns2)cc1`: “inactive”.
In the case of `COc1ccc(CCN2C(=O)C(C)=C(C)C2=O)cc1OC` it was “inactive”.
With `CC#CC[N+](C)(C)CCCCCC`, the B-score result was “inactive”.
In the case of `COc1cccc(-c2nc(CS(=O)(=O)CC(=O)NCCc3ccc(OC)c(OC)c3)c(C)o2)c1`, the B-score result is “inactive”.
The same measure for `CCc1cccc(C)c1NS(=O)(=O)c1cc(Br)cnc1N`: “inactive”; for `CNc1[nH]ncc1[N+](=O)[O-]`: “inactive”; for `COCCN1C2=C(COC(C)(C)C2)C(=S)NC1c1ccccc1` (stereo unspecified): 76 (active).
The same measure for `COc1cc(C(=O)N(C)Cc2cccc(OC)c2OC)ccc1OCC(=O)Nc1cccc(C(F)(F)F)c1`: “inactive”; for `O=C(Nc1ccc(F)c(Cl)c1)C1CCN(S(=O)(=O)c2cccnc2)CC1`: “inactive”; for `Cc1ccc(CN2CCN(c3ccccc3Cl)CC2)o1`: “inactive”.
On to `O=C(NNC(=O)C(O)c1ccccc1)NC1CCCCC1` (stereo unspecified), for which the B-score entry is “inactive”.
For `S=c1nc(C23CC4CC(CC(C4)C2)C3)nc2sccn12`, the B-score entry is “inactive”.
As for `CCc1ccc(-c2nn(-c3ccccc3)cc2CSC(=N)N)cc1`, the B-score was 260 (active).
For `CN(C)CCNC(=O)Cc1ccc([N+](=O)[O-])cc1`, the B-score result was “inactive”.
The same measure for `Cc1nc(/N=C(\N)NC(=O)NC2CCCCC2)nc2ccccc12`: 90 (active); for `S=C(Nc1ccc(Br)cc1)NC1CCN(Cc2ccccc2)CC1`: “inactive”; for `COc1cccc(NC(=O)CN2CCN(CC(=O)Nc3ccccc3Cl)CC2)c1`: “inactive”.
In the case of `COc1ccc(N(CC(=O)Nc2ccc(C)cc2C)S(=O)(=O)c2ccccc2[N+](=O)[O-])c(OC)c1` it was “inactive”; in that of `Cc1ccc(OCC(=O)NNC(=S)NCc2ccccc2)cc1`, “inactive”.
As for `COc1ccccc1N1CCN(c2nc(C)cc(=O)[nH]2)CC1`, the B-score entry is “inactive”.
Consider `O=C1CCCc2c1nc(-c1cccc(Cl)c1)n2O`, for which the B-score result is “inactive”.
In the case of `O=C(NCc1ccccc1)C1=C[C@@H](C2CCCCC2)C[C@@H](OCc2ccc(CO)cc2)O1`, the B-score is 151 (active).
The same measure for `CCOC(=O)c1cc(C#N)c(N2CCCCC2)nc1-c1ccccc1`: “inactive”; for `CC(NC(=O)COC(=O)c1ccc(Cl)cc1O)c1ccc(F)cc1` (stereo unspecified): “inactive”; for `CCOC(=O)c1ccccc1NC(=O)c1c(N)n(C)c(=O)[nH]c1=O`: “inactive”.
The same measure for `Cc1ccc(-n2[nH]c(C)c(/C=N/N3C(=O)c4cccc5cccc(c45)C3=O)c2=O)cc1`: 131 (active).
`CCCCN(CC)CCCNC(=O)CS(=O)(=O)Cc1nc(-c2cccc(OC)c2)oc1C`: the B-score is 56 (active).
In the case of `CCCC(C(=O)NC1CCCC1)N(C(=O)Cn1nnc(-c2ccc(C)o2)n1)c1cccc(O)c1` (stereo unspecified) it was “inactive”; in that of `CCc1ccccc1NC(=O)c1cc(-c2ccc3c(c2)OCO3)on1`, “inactive”; in that of `NS(=O)(=O)c1ccc(CCNc2nc(C(F)(F)F)nc3ccccc23)cc1`, “inactive”.
The same measure for `Clc1ccc(-c2cc(-c3ccccn3)on2)c(Cl)c1`: “inactive”; for `COCCN1C(=O)N[C@@H](CCc2ccccc2)[C@H](C(C)=O)[C@H]1C`: “inactive”; for `CCCc1ccc(OCC(=O)NNC(=S)NC(=O)c2ccco2)cc1`: 66 (active).
The same measure for `COc1cccc(CC2(CO)CCCN(Cc3nc(-c4cccs4)oc3C)C2)c1` (stereo unspecified): “inactive”; for `CCCn1c(C2CCCN2c2nc(-c3ccc(C)cc3)cs2)nc2cc(Cl)c(N3CCCCC3)cc21` (stereo unspecified): “inactive”; for `CCC1CCCCN1CCCNC(=O)c1cc2c(Cl)nc3ccccc3c2s1` (stereo unspecified): “inactive”.
Regarding `CC(C)(C)[C@H]1C=C(C(=O)NCc2ccccc2)O[C@@H](OCc2ccc(CO)cc2)C1`, the B-score is 136 (active).
Consider `CCCn1c(CCNc2nc(-c3ccc(OC)cc3)cs2)nc2ccccc21`, for which the B-score entry was “inactive”.
In the case of `COc1ccc(C2CC(c3ccc(Cl)cc3Cl)Nc3nc(N)nn32)cc1OC` (stereo unspecified) it was “inactive”; in that of `COc1ccc(NC(=O)c2cc([N+](=O)[O-])ccc2NC(=O)CNC2CCCCC2C)c(OC)c1` (stereo unspecified), “inactive”; in that of `COc1cccc(/C=N/NC(=O)C(=O)N2CCCC2)c1`, “inactive”.
In the case of `COc1cccc2cc(C(N)=O)/c(=N\NC(=O)c3ccccc3)oc12` it was “inactive”; in that of `O=C(NCc1ccccc1Cl)c1csc2c1CCCCC2`, “inactive”; in that of `COc1ccc(N2CCN(C(=O)c3cccs3)CC2)cc1`, “inactive”.
